Results as given in ChEMBL document CHEMBL2331450, “Potent BRAF kinase inhibitors based on 2,4,5-trisubstituted imidazole with naphthyl and benzothiophene 4-substituents” (Bioorg Med Chem, 2013).

Tests used:
[1] = biological target: T1, Serine/threonine-protein kinase B-raf (Homo sapiens, UniProt P15056, V600E); experiment: Inhibition of BRAF V600E mutant in human WM266.4 cells assessed as inhibition of ERK phosphorylation after 6 hrs by DELFIA assay; format: cell-based
Method in brief: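 In BRAF-dependent WM266.4 cells, inhibition of ERK phosphorylation measured in a cellular assay and reported as IC50.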

[2] = Antiproliferative activity against human WM266.4 cells after 6 days by SRB assay; format: functional; settings: WM 266-4, 144 h
Method in brief: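 BRAF-dependent WM266.4 melanoma cells; growth inhibition read by SRB staining and reported as GI50.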

[3] = biological target: T1, Serine/threonine-protein kinase B-raf; experiment: Inhibition of human recombinant N-terminal His-tagged BRAF V600E mutant expressed in Sf9 cells using GST-tagged MEK1 and ATP as substrate incubated for 10 mins prior to ATP addition measured after 45 mins by DELFIA assay
Method in brief: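 Enzyme assay with the V600E BRAF mutant in vitro; inhibition reported as IC50.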

T1 sequence (P15056 2-766 V600E limits assumed): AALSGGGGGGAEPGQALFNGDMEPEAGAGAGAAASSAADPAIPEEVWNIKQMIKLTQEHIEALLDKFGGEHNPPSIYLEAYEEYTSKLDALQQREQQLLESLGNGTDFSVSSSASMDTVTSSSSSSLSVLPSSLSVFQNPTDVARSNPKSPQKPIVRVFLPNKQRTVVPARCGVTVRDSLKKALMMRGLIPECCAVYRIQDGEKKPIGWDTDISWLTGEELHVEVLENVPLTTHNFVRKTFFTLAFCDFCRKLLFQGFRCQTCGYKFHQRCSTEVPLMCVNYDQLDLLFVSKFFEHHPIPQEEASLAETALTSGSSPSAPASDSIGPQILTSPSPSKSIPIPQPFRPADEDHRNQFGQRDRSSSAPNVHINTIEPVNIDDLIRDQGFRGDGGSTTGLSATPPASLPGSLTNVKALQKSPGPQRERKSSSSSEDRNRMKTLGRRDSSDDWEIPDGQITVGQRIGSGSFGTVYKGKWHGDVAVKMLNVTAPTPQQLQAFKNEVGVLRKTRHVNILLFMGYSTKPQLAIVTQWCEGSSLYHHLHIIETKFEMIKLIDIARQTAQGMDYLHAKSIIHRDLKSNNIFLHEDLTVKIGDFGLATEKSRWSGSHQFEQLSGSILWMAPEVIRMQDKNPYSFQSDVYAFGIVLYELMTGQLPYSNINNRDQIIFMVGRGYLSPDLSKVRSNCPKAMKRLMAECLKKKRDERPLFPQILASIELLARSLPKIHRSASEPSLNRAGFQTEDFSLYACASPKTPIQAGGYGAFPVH

| IC50 [1] | IC50 [3] | SMILES | GI50 [2] |
| --- | --- | --- | --- |
| 5.9 µM | 0.58 µM | CN(C)CCOc1ccc(-c2nc(-c3ccc(Cl)c(Cl)c3)c(-c3ccncc3)[nH]2)cc1 | 1.6 µM |
| 1.25 µM | 0.042 µM | CN(C)CCOc1ccc(-c2nc(-c3ccc4c(O)c(Cl)ccc4c3)c(-c3ccncc3)[nH]2)cc1 | 1.1 µM |
| 0.39 µM | 0.009 µM | CN(C)CCOc1ccc(-c2nc(-c3ccc4c(O)cccc4c3)c(-c3ccncc3)[nH]2)cc1 | 0.22 µM |
|  | > 10 µM | CN(C)CCOc1ccc(-c2nc(-c3ccc(F)c(Cl)c3)c(-c3ccncc3)[nH]2)cc1 |  |
| 5.1 µM | 1.1 µM | CN(C)CCOc1ccc(-c2nc(-c3ccc4c(N)nccc4c3)c(-c3ccncc3)[nH]2)cc1 | 5.7 µM |
| 3.6 µM | 1.4 µM | CN(C)CCOc1ccc(-c2nc(-c3ccc4ccc(O)cc4c3)c(-c3ccncc3)[nH]2)cc1 | 3.2 µM |
|  | > 10 µM | CN(C)CCOc1ccc(-c2nc(-c3ccc4sc(C(O)C(F)(F)F)cc4c3)c(-c3ccncc3)[nH]2)cc1 (racemic) |  |
|  | > 100 µM | CN(C)CCOc1ccc(-c2nc(-c3ccc4[nH]c(=O)ccc4c3)c(-c3ccncc3)[nH]2)cc1 |  |
|  | > 10 µM | CN(C)CCOc1ccc(-c2nc(-c3ccc4c(=O)[nH]ccc4c3)c(-c3ccncc3)[nH]2)cc1 |  |
|  | > 100 µM | CN(C)CCOc1ccc(-c2nc(-c3ccc4ccc(=O)[nH]c4c3)c(-c3ccncc3)[nH]2)cc1 |  |
|  | > 10 µM | CN(C)CCOc1ccc(-c2nc(-c3ccc4c(C(N)=O)coc4c3)c(-c3ccncc3)[nH]2)cc1 |  |
| 0.25 µM | 0.029 µM | CN(C)CCOc1ccc(-c2nc(-c3ccc4c(O)c(F)ccc4c3)c(-c3ccncc3)[nH]2)cc1 | 11 µM |
|  | > 10 µM | CN(C)CCOc1ccc(-c2nc(-c3ccc4cc(C(=O)O)ccc4c3)c(-c3ccncc3)[nH]2)cc1 |  |
|  | > 10 µM | CN(C)CCOc1ccc(-c2nc(-c3ccc4cc(F)ccc4c3)c(-c3ccncc3)[nH]2)cc1 |  |
| 14 µM | 8.8 µM | CN(C)CCOc1ccc(-c2nc(-c3ccc4cc(O)ccc4c3)c(-c3ccncc3)[nH]2)cc1 | 4.3 µM |

More lines, now with the values behind:

| SMILES | IC50 [1] | IC50 [3] | GI50 [2] |
| --- | --- | --- | --- |
| CCC[S+]([O-])c1csc2cc(-c3nc(-c4ccc(OCCN(C)C)cc4)[nH]c3-c3ccncc3)ccc12 (configuration not stated) |  | > 10 µM |  |
| CN(C)CCOc1ccc(-c2nc(-c3ccc4c(C(O)C(F)(F)C(F)(F)F)csc4c3)c(-c3ccncc3)[nH]2)cc1 (racemic) |  | > 10 µM |  |
| CN(C)CCOc1ccc(-c2nc(-c3ccc4c(C(O)C(F)(F)F)csc4c3)c(-c3ccncc3)[nH]2)cc1 (racemic) | 2.7 µM | 0.33 µM | 3.1 µM |
| CN(C)CCOc1ccc(-c2nc(-c3ccc4c([S+](C)[O-])csc4c3)c(-c3ccncc3)[nH]2)cc1 (configuration not stated) |  | > 10 µM |  |
| CN(C)CCOc1ccc(-c2nc(-c3ccc4c(C=O)csc4c3)c(-c3ccncc3)[nH]2)cc1 |  | > 10 µM |  |
| CN(C)CCOc1ccc(-c2nc(-c3ccc(C(O)C(F)(F)F)cc3)c(-c3ccncc3)[nH]2)cc1 (racemic) |  | > 10 µM |  |
| CN(C)CCOc1ccc(-c2nc(-c3ccc4c(CO)coc4c3)c(-c3ccncc3)[nH]2)cc1 |  | > 10 µM |  |
| CN(C)CCOc1ccc(-c2nc(-c3ccc4c(CO)csc4c3)c(-c3ccncc3)[nH]2)cc1 |  | > 10 µM |  |
| CCCSc1csc2cc(-c3nc(-c4ccc(OCCN(C)C)cc4)[nH]c3-c3ccncc3)ccc12 | 31 µM | 9.4 µM | 2.3 µM |
| CSc1csc2cc(-c3nc(-c4ccc(OCCN(C)C)cc4)[nH]c3-c3ccncc3)ccc12 |  | 14 µM |  |
| CCC(O)c1csc2cc(-c3nc(-c4ccc(OCCN(C)C)cc4)[nH]c3-c3ccncc3)ccc12 (racemic) |  | > 10 µM |  |
| CN(C)CCOc1ccc(-c2nc(-c3ccc4c([C@@H](O)C(F)(F)F)csc4c3)c(-c3ccncc3)[nH]2)cc1 | 2.3 µM | 0.19 µM | 2.1 µM |
